Holding throughout (assay type): functional
For assay [1], the system named is Staphylococcus aureus. Briefly: Antibacterial activity against methicillin-resistant Staphylococcus aureus N315 after 24 hrs by micro-broth dilution method. The note with it: N315, 24 h. An outline of the steps:
(§1)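 Broth microdilution per NCCLS in Mueller-Hinton broth. Inoculum adjusted in sterile saline to 1×10^4–1×10^5 CFU. Compounds taken from DMSO stocks and serially diluted two-fold to final 256–0.25 µg/mL (11 levels). Incubation 37 °C, 24 h, with a DMSO solvent control. Growth read visually and spectrophotometrically. MIC is the lowest concentration that arrests growth.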
A general note: Dilution methods test growth across graded concentrations, often in twofold steps.

The next assay has as its system Pseudomonas aeruginosa. In words: Antibacterial activity against Pseudomonas aeruginosa ATCC 27853 after 24 hrs by micro-broth dilution method. The note with it: ATCC 27853, 24 h. An outline of the steps: (§2)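 MIC by broth microdilution following NCCLS methods. Inoculum adjusted in sterile saline to 1×10^4–1×10^5 CFU. Compounds from DMSO stocks, two-fold serial dilutions in Mueller-Hinton broth at 256 down to 0.25 µg/mL. Incubation 37 °C, 24 h. DMSO solvent control at matching dilutions. Growth read visually and spectrophotometrically. MIC is the lowest concentration arresting growth.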

For the next assay, the system named is Candida albicans. In words: Antifungal activity against Candida albicans ATCC 76615 after 24 hrs by micro-broth dilution method. The note with it: ATCC 76615, 24 h. In outline: (§3)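 Broth microdilution per NCCLS. Spore suspension in sterile distilled water, taken from 1-day-old cultures on Sabouraud agar, final 1–5×10^3 spores/mL. Compounds diluted from stocks in RPMI 1640 to eleven concentrations, 0.25–256 µg/mL. Incubation 35 °C, 24 h. Growth scored visually and spectrophotometrically. MIC is the lowest concentration arresting fungal growth.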

Another assay has as its system Aspergillus fumigatus. In words: Antifungal activity against Aspergillus fumigatus ATCC 96918 after 24 hrs by micro-broth dilution method. Conditions: ATCC 96918, 24 h. In outline:
as §3

The next assay concerns Bacillus subtilis. In words: Antibacterial activity against Bacillus subtilis ATCC 21216 after 24 hrs by micro-broth dilution method. Conditions: ATCC 21216, 24 h. In outline: as §2
The subject of another assay is Bacillus. In words: Antibacterial activity against Bacillus proteus ATCC 13315 after 24 hrs by micro-broth dilution method. Conditions: ATCC 13315, 24 h. An outline of the steps:
as §2

Assay [2] relates to Staphylococcus aureus. In words: Antibacterial activity against Staphylococcus aureus ATCC 29213 after 24 hrs by micro-broth dilution method. The note with it: ATCC 29213, 24 h. In outline: as §1
A further assay has as its system Escherichia coli. Briefly: Antibacterial activity against Escherichia coli ATCC 25922 after 24 hrs by micro-broth dilution method. The note with it: ATCC 25922, 24 h. An outline of the steps: as §2

Converted amounts (≈) assume the structure as drawn. Some results are limits rather than exact numbers.

By MIC is commonly meant the lowest concentration found to suppress growth. Lower therefore signals greater potency. For the compound `OCCN(CCO)Cc1ccc(F)cc1F`, the MIC against Staphylococcus aureus [1] was above 256 µg/mL; in the assay on Pseudomonas aeruginosa, 256 µg/mL (≈ 1110 µM); against Candida albicans it was 256 µg/mL (≈ 1110 µM); in the assay on Aspergillus fumigatus, above 256 µg/mL; in the assay on Bacillus subtilis it was 256 µg/mL (≈ 1110 µM); against Bacillus it was 256 µg/mL (≈ 1110 µM). Further, the MIC is 256 µg/mL (≈ 1110 µM) with Staphylococcus aureus [2] and 128 µg/mL (≈ 554 µM) against Escherichia coli.

In the case of `OCCN(CCO)Cc1ccc(Cl)cc1Cl`, the MIC against Staphylococcus aureus [1] came to 256 µg/mL (≈ 969 µM); against Pseudomonas aeruginosa, 128 µg/mL (≈ 485 µM); against Candida albicans, 128 µg/mL (≈ 485 µM); in the assay with Aspergillus fumigatus it was 256 µg/mL (≈ 969 µM); in the assay on Bacillus subtilis, 256 µg/mL (≈ 969 µM); in the assay with Bacillus it was 128 µg/mL (≈ 485 µM). For the same compound, the results for the MIC against Staphylococcus aureus [2] and against Escherichia coli were 128 µg/mL (≈ 485 µM) and 256 µg/mL (≈ 969 µM), respectively.

In the case of `OCCN(CCO)Cc1ccccc1Cl`, the MIC is above 256 µg/mL in the assay with Staphylococcus aureus [1]; above 256 µg/mL against Pseudomonas aeruginosa; above 256 µg/mL in the assay on Candida albicans; above 256 µg/mL with Aspergillus fumigatus; above 256 µg/mL against Bacillus subtilis; 256 µg/mL (≈ 1110 µM) against Bacillus. The MIC with Staphylococcus aureus [2] and against Escherichia coli was above 256 µg/mL each time.

For `OCCN(CCO)Cc1cccc(Cl)c1`, the minimal inhibitory concentration (MIC) in the assay with Staphylococcus aureus [1], with Pseudomonas aeruginosa, in the assay on Candida albicans, with Aspergillus fumigatus, in the assay with Bacillus subtilis and with Bacillus was above 256 µg/mL in each case. The minimal inhibitory concentration (MIC) against Staphylococcus aureus [2] and in the assay on Escherichia coli was above 256 µg/mL throughout.

In the case of `OCCN(CCO)Cc1ccc(Cl)cc1`, the MIC was above 256 µg/mL against Staphylococcus aureus [1]; 256 µg/mL (≈ 1110 µM) against Pseudomonas aeruginosa; above 256 µg/mL against Candida albicans; above 256 µg/mL against Aspergillus fumigatus; above 256 µg/mL in the assay on Bacillus subtilis; 256 µg/mL (≈ 1110 µM) in the assay on Bacillus. The minimal inhibitory concentration (MIC) against Staphylococcus aureus [2] was above 256 µg/mL; against Escherichia coli, 256 µg/mL (≈ 1110 µM).

For `Fc1ccc(CN(CCn2cnc3ccccc32)CCn2cnc3ccccc32)c(F)c1.O=[N+]([O-])O`, the MIC in the assay on Staphylococcus aureus [1] is 256 µg/mL; against Pseudomonas aeruginosa, above 256 µg/mL; against Candida albicans it was above 256 µg/mL; with Aspergillus fumigatus, above 256 µg/mL; against Bacillus subtilis it was above 256 µg/mL; against Bacillus, 128 µg/mL. The results for the MIC in the assay with Staphylococcus aureus [2] and in the assay with Escherichia coli were 128 µg/mL and above 256 µg/mL, respectively.

Regarding `Clc1ccc(CN(CCn2cncn2)CCn2cncn2)c(Cl)c1`, the MIC in the assay on Staphylococcus aureus [1] was 256 µg/mL (≈ 699 µM); with Pseudomonas aeruginosa it was 32 µg/mL (≈ 87.4 µM); in the assay on Candida albicans, 0.25 µg/mL (≈ 0.683 µM); in the assay on Aspergillus fumigatus it was above 256 µg/mL; in the assay on Bacillus subtilis, above 256 µg/mL; in the assay with Bacillus, 16 µg/mL (≈ 43.7 µM). The MIC against Staphylococcus aureus [2] and in the assay on Escherichia coli was 64 µg/mL (≈ 175 µM) in each case.

Regarding `Clc1ccccc1CN(CCn1cncn1)CCn1cncn1`, the MIC against Staphylococcus aureus [1] is above 256 µg/mL; against Pseudomonas aeruginosa, 128 µg/mL (≈ 386 µM); in the assay on Candida albicans, above 256 µg/mL; against Aspergillus fumigatus, above 256 µg/mL; against Bacillus subtilis, above 256 µg/mL; against Bacillus, above 256 µg/mL. Moreover, the MIC against Staphylococcus aureus [2] was above 256 µg/mL; against Escherichia coli it was 256 µg/mL (≈ 772 µM).

For the compound `Clc1cccc(CN(CCn2cncn2)CCn2cncn2)c1`, the MIC with Staphylococcus aureus [1] is 256 µg/mL (≈ 772 µM); in the assay with Pseudomonas aeruginosa it was 16 µg/mL (≈ 48.2 µM); in the assay with Candida albicans, above 256 µg/mL; with Aspergillus fumigatus, above 256 µg/mL; against Bacillus subtilis it was above 256 µg/mL; against Bacillus, 32 µg/mL (≈ 96.4 µM). For the same compound, the MIC in the assay with Staphylococcus aureus [2] is 256 µg/mL (≈ 772 µM); against Escherichia coli, above 256 µg/mL.

With `Clc1ccc(CN(CCn2cncn2)CCn2cncn2)cc1`, the MIC is above 256 µg/mL in the assay with Staphylococcus aureus [1]; 16 µg/mL (≈ 48.2 µM) in the assay on Pseudomonas aeruginosa; above 256 µg/mL against Candida albicans; above 256 µg/mL in the assay with Aspergillus fumigatus; above 256 µg/mL in the assay with Bacillus subtilis; 128 µg/mL (≈ 386 µM) against Bacillus. The values for the MIC against Staphylococcus aureus [2] and in the assay on Escherichia coli were above 256 µg/mL and 256 µg/mL (≈ 772 µM), respectively.

Regarding `Clc1ccccc1CN(CCn1ccnc1)CCn1ccnc1`, the MIC against Staphylococcus aureus [1] was 256 µg/mL (≈ 776 µM); against Pseudomonas aeruginosa it was 256 µg/mL (≈ 776 µM); against Candida albicans it was above 256 µg/mL; against Aspergillus fumigatus, above 256 µg/mL; against Bacillus subtilis it was above 256 µg/mL; against Bacillus, above 256 µg/mL. The results for the MIC with Staphylococcus aureus [2] and against Escherichia coli were 128 µg/mL (≈ 388 µM) and 16 µg/mL (≈ 48.5 µM), respectively.

`Cl.Fc1ccc(CN(CCn2cnc3ccccc32)CCn2cnc3ccccc32)c(F)c1`: the MIC was 128 µg/mL in the assay on Staphylococcus aureus [1]; above 256 µg/mL with Pseudomonas aeruginosa; above 256 µg/mL in the assay with Candida albicans; above 256 µg/mL with Aspergillus fumigatus; above 256 µg/mL with Bacillus subtilis; 64 µg/mL against Bacillus. Also, the MIC with Staphylococcus aureus [2] was 32 µg/mL; in the assay on Escherichia coli it was above 256 µg/mL.

As to `Clc1ccc(CN(CCn2cncn2)CCn2cncn2)c(Cl)c1.O=[N+]([O-])O`, the MIC against Staphylococcus aureus [1] was found to be 256 µg/mL; in the assay on Pseudomonas aeruginosa, 16 µg/mL; against Candida albicans, 0.25 µg/mL; in the assay with Aspergillus fumigatus, 128 µg/mL; in the assay on Bacillus subtilis, 128 µg/mL; with Bacillus, 8 µg/mL. For the same compound, the MIC was 32 µg/mL in the assay on Staphylococcus aureus [2] and 64 µg/mL in the assay on Escherichia coli.

(Values after ChEMBL document CHEMBL1240446, “Synthesis and biological activities of novel amine-derived bis-azoles as potential antibacterial and antifungal agents” (2010).)
